Results: the RNAGym collection of RNA variant scans (doi:10.1126/science.aae0568)
Variants at the floor of the assay were thinned out.

B1: tRNA (parent)
chain: GUUCCGUUGGCGUAAUGGUAACGCGUCUCCCUCCUAAGGAGAAGACUGCGGGUUCGAGUCCCGUACGGAACG

Variants of: B1
Assay: yeast fitness relative to wild type (ratio to wild type); higher = fitter; tRNA-Arg(CCU), competitive growth, 37 C, YPD
In short: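 Variants of the tRNA-Arg(CCU) gene, chemically synthesised with a 3% per-site mutation rate at 69 sites, were placed at the native genomic locus in Saccharomyces cerevisiae. The pooled strains were competed in YPD at 37°C for 24 hours in six parallel replicates. Gene amplicons from the start population and from each end population were read by 100-nucleotide paired-end sequencing. Darwinian fitness relative to wild type came from changes in genotype frequencies; genotypes needed ≥ 100 starting reads, and estimates < 0.5 were set to 0.5.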

Going from G39A C55G to G39A C55A, the yeast fitness falls from 0.726 to 0.696.

G39A U47A A57G and G39C C62U G63C cannot be ordered by yeast fitness: at most 0.5 for the first, at most 0.5 for the second.

Compared with G38C G68C, A40C C49U is higher in yeast fitness: 0.819 for the first, 0.892 for the second.

Compared with G38C C46A, A40C A45C C62U is lower in yeast fitness: 0.819 for the first, at most 0.5 for the second.

Compared with G39C C46U C62U C66G, G38A U47G is higher in yeast fitness: at most 0.5 for the first, 0.574 for the second.

Compared with G39C A43G U53A C62A G68C, G39C G44C is higher in yeast fitness: at most 0.5 for the first, 0.749 for the second.

G39A U47A C55U G67A A69G and G39C C55G cannot be ordered by yeast fitness: at most 0.5 for the first, at most 0.5 for the second.

Compared with A40C U54C, G38A C66U is lower in yeast fitness: 0.963 for the first, 0.909 for the second.

G38C C46A U59C and G38C C60U G68C cannot be ordered by yeast fitness: at most 0.5 for the first, at most 0.5 for the second.

First: G39C C46U C49U G56A G68C
Second: G38C C49U C62U A69U
The yeast fitness of the first is lower: 0.54 for the first, 0.819 for the second.

Compared with G38C C55G G67A, A40C C61A A65U is higher in yeast fitness: at most 0.5 for the first, 0.625 for the second.

Compared with G39A U59C, A40C C60U G67A is lower in yeast fitness: 0.956 for the first, at most 0.5 for the second.

Going from A40G A45C C49G G67C A69U to G39C A43C A57C, the yeast fitness rises from at most 0.5 to 0.628.

First: G38C G41A C61U
Second: G39A G48C
The yeast fitness of the first is lower: 0.553 for the first, 0.718 for the second.

Going from G38C G41C to G38C A43C G51C G56C, the yeast fitness falls from 0.614 to at most 0.5.

Compared with G39A C55U C61A, G39A U54A is higher in yeast fitness: at most 0.5 for the first, 0.61 for the second.

First: G39C U47C
Second: G39C G51A
The yeast fitness of the first is higher: 0.822 for the first, 0.739 for the second.

G39C U53A C62A G68C and G39A C55A G56A G67C cannot be ordered by yeast fitness: at most 0.5 for the first, at most 0.5 for the second.

First: A40G A43G C62G
Second: G38C C49U
The yeast fitness of the first is lower: at most 0.5 for the first, 0.67 for the second.

First: G38C G50A A70G
Second: G38A G39A A42G C46G
The yeast fitness of the first is lower: 0.527 for the first, 0.537 for the second.

Going from A40C A43U to A40C A43G, the yeast fitness falls from 0.986 to 0.741.

G39A G68C A70G and G38C A45U C66U cannot be ordered by yeast fitness: at most 0.5 for the first, at most 0.5 for the second.

First: G39C A42C A45C A70C
Second: G39C G67C
The yeast fitness of the first is lower: at most 0.5 for the first, 0.742 for the second.

G38C A42G C62U and A40C A57U C60G C66G cannot be ordered by yeast fitness: at most 0.5 for the first, at most 0.5 for the second.

Compared with G39C C46G, G38A G48A G50A is lower in yeast fitness: 0.875 for the first, at most 0.5 for the second.

First: G38U G67C
Second: A40C A42U C49U G50C C66U
The yeast fitness of the first is higher: 0.772 for the first, 0.565 for the second.

Going from G38C A42G U64G to G38C A57C, the yeast fitness falls from 0.781 to 0.535.

First: G38C A40U G51A C60U
Second: G38C G56A G58A A65C
The yeast fitness of the first is higher: 0.725 for the first, at most 0.5 for the second.

G39C A57C C61A U64C and G39C G51C A65G cannot be ordered by yeast fitness: at most 0.5 for the first, at most 0.5 for the second.

Going from G38C G41C A70C to A40C C61A C66A, the yeast fitness falls from 0.553 to at most 0.5.

G38C C60A and G38C U54A A65G cannot be ordered by yeast fitness: at most 0.5 for the first, at most 0.5 for the second.

Going from G38C G67C to G39A A43U U53A A57U A65U, the yeast fitness falls from 0.748 to at most 0.5.

Compared with G38C G41C C55U G67C, G38C G63A is higher in yeast fitness: at most 0.5 for the first, 0.674 for the second.

First: G38C G41C U54C A65G
Second: G38C C62U A70U
The yeast fitness of the first is lower: at most 0.5 for the first, 0.533 for the second.

Compared with A40C G50A C62U, A40C A70G is higher in yeast fitness: 0.543 for the first, 0.979 for the second.

First: A40C A70C
Second: G39C C60G A70U
The yeast fitness of the first is higher: 0.94 for the first, 0.524 for the second.

A40C G56C C66G and G39A C55U G68C A69G cannot be ordered by yeast fitness: at most 0.5 for the first, at most 0.5 for the second.

Compared with G39C U64C, G39C A43U G58C is lower in yeast fitness: 0.959 for the first, 0.57 for the second.

G38A G48A C49G A69U and A40C C62G G63A cannot be ordered by yeast fitness: at most 0.5 for the first, at most 0.5 for the second.

Compared with G39A A57U G67C, G39C A65G A70U is lower in yeast fitness: 0.555 for the first, at most 0.5 for the second.

Compared with G39C A43U A70U, G38C C55G is lower in yeast fitness: 0.691 for the first, 0.617 for the second.

Going from G38C C55U to G39A A42C C61U, the yeast fitness falls from 0.545 to 0.542.

First: A40C C62U
Second: G38C U47G
The yeast fitness of the first is higher: 0.863 for the first, 0.538 for the second.

First: G38C U47C
Second: A40C A42G
The yeast fitness of the first is lower: 0.757 for the first, 0.886 for the second.

Compared with G39A C55G G56A A69U A70G, A40C A69U is higher in yeast fitness: at most 0.5 for the first, 0.843 for the second.

Going from A40C A69C to G39A A43U A57G, the yeast fitness falls from 0.765 to 0.562.

Compared with A40C A65C, A40C A65U is lower in yeast fitness: 0.825 for the first, 0.817 for the second.

Going from A40C A65G to G39A A43U C46U, the yeast fitness falls from 0.924 to 0.574.

Going from G38A U53C to G38A U53A, the yeast fitness falls from 0.799 to 0.587.

G38C A42C C49A and A40G A43G G44C cannot be ordered by yeast fitness: at most 0.5 for the first, at most 0.5 for the second.

Compared with G38A G48A C49G, A40C A57G is higher in yeast fitness: 0.525 for the first, 0.813 for the second.

First: G38C A45C U47C
Second: A40G A43U C55G
The yeast fitness of the first is lower: at most 0.5 for the first, 0.535 for the second.

First: G38C G41C A57C
Second: A40C G52C
The yeast fitness of the first is lower: 0.576 for the first, 0.685 for the second.

Going from A40C G63A to G39A G41C C46A G68A, the yeast fitness falls from 0.815 to 0.55.

Going from G38A U47C G56A to G39A U47A, the yeast fitness rises from 0.673 to 0.89.

Going from G39U C49A G58C to G38A G67U, the yeast fitness rises from 0.646 to 0.803.

Going from G38A G67C to A40G A42C, the yeast fitness falls from 0.776 to 0.757.

Going from A40G A42U to G38C A45G A70C, the yeast fitness falls from 0.71 to 0.548.

First: G38C C61A G67A
Second: G39A C66A
The yeast fitness of the first is lower: at most 0.5 for the first, 0.698 for the second.

Going from G39A C66G to G38C A40U G51A C60U G68A, the yeast fitness falls from 0.711 to at most 0.5.

First: A40C A42U C49G C66G
Second: G39C G50A U64A
The yeast fitness of the first is higher: 0.612 for the first, at most 0.5 for the second.

First: A40C C55U
Second: A40C C55G
The yeast fitness of the first is higher: 0.929 for the first, 0.527 for the second.

First: G38C A65G
Second: A40C A57G A70C
The yeast fitness of the first is higher: 0.771 for the first, 0.55 for the second.

Going from G39A C49A G52A G63A A70C to G39C C46A A69C, the yeast fitness rises from at most 0.5 to 0.53.

Going from A40C G41C to A40C G41A, the yeast fitness rises from 0.56 to 0.978.

Compared with G38C G58C U64A, A40C C49A G51C U59A is lower in yeast fitness: 0.621 for the first, at most 0.5 for the second.

Compared with G38A G44C, G38A U47C C62U is lower in yeast fitness: 0.712 for the first, 0.539 for the second.

Going from G38C G39C U54G to A40C G48A, the yeast fitness rises from 0.545 to 1.02.

Going from A40C G58C to G39A A70C, the yeast fitness rises from 0.922 to 1.04.

G38C C66G G67U and A40G A43G G44C C66U cannot be ordered by yeast fitness: at most 0.5 for the first, at most 0.5 for the second.

Compared with G38A G52C G56A, A40C G51A U54A is lower in yeast fitness: 0.609 for the first, at most 0.5 for the second.

Going from G38C G39C C46U C66U A69U to G39A A65C, the yeast fitness rises from at most 0.5 to 0.837.

First: G39A A65G
Second: G39A C60G A70G
The yeast fitness of the first is higher: 0.985 for the first, at most 0.5 for the second.

Compared with G38C G50A, G38C G41C C61U A70G is lower in yeast fitness: 0.734 for the first, at most 0.5 for the second.

Compared with G39A C62G, A40C C49G C60G is lower in yeast fitness: 0.752 for the first, 0.532 for the second.

Compared with G39C G48C G52C, G38C U54A U59G A65C is higher in yeast fitness: at most 0.5 for the first, 0.692 for the second.

Going from G39C A42G A43U C62U A69U to G39C C62G, the yeast fitness rises from at most 0.5 to 0.607.

First: A40C C46A C61G A69G
Second: A40C C46U
The yeast fitness of the first is lower: at most 0.5 for the first, 0.875 for the second.

First: A40C C46A
Second: G38C G56A
The yeast fitness of the first is higher: 0.994 for the first, 0.789 for the second.

Going from A40C C46G G51C A57C A65U A70C to A40C U53A, the yeast fitness rises from 0.555 to 0.599.

First: A40C U53C
Second: G39A C49U A57U
The yeast fitness of the first is higher: 0.828 for the first, 0.562 for the second.

Going from G38A G39A to G39C C49U, the yeast fitness rises from 0.637 to 0.827.

Going from G39C C49G to G38C G44A, the yeast fitness rises from 0.59 to 0.72.

Variant G39C A57C has a yeast fitness of at most 0.5.
